Assay results: paper PMC9870662 (Medicinal Chemistry Research, 2023)
pIC50: −log10 of the molar value. Where two headings read alike, the source gives them in different places.

Key:
[1] = biological target: T1, Ovine COX-1 (Ovis aries, UniProt P05979); assay: COX-1 enzyme inhibition assay; type: biochemical
T1 sequence (P05979 25-600): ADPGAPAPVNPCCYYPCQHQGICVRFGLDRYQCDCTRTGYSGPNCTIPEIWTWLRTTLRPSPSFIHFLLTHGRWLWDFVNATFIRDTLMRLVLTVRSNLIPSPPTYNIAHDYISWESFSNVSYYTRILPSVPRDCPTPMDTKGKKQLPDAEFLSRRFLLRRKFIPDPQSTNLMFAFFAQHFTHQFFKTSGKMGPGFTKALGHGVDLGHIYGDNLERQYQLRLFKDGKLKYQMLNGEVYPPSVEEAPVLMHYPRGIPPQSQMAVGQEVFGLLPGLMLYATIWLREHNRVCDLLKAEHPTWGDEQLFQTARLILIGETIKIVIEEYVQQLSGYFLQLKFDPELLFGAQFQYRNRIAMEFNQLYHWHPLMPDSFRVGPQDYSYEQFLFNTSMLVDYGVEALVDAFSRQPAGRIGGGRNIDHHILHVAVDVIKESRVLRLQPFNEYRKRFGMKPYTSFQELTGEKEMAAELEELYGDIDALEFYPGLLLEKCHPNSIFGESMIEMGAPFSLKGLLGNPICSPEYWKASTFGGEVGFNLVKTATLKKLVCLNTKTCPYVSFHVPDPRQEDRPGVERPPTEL

[2] = biological target: T2, Human recombinant COX-2 (Homo sapiens, UniProt P35354); assay: biochemical
T2 sequence (P35354 18-604): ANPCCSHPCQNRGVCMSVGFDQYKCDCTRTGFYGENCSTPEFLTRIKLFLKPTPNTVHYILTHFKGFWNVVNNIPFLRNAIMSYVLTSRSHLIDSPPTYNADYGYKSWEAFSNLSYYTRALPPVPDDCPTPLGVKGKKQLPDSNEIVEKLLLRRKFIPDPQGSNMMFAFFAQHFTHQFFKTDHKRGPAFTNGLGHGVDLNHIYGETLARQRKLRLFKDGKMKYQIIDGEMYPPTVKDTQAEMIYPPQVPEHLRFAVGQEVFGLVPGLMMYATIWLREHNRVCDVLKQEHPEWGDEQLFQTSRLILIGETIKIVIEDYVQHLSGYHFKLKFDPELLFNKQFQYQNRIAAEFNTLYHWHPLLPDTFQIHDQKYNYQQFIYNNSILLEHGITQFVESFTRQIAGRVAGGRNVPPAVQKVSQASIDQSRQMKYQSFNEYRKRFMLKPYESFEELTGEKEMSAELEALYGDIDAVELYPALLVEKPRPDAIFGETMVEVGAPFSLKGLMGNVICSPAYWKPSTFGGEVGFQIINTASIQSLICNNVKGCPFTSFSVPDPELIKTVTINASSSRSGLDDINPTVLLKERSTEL

[3] = system: male NMRI mice; assay: Acetic acid-induced writhing test; type: in vivo; details: for Response (n) Mean ± SD: number of writhing responses during 30 min, eight mice
[4] = system: MCF-7 breast cancer cell line; assay: MTT cytotoxicity assay; type: cell-based
Method in brief: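 MCF-7 cells from IBRC seeded in RPMI1640 at 37 °C, 5% CO2, high humidity. After one day, medium replaced with medium containing test compound; celecoxib as reference, plain medium as control. Incubated 72 h, then MTT added for 4 h at 37 °C. Supernatant removed, cells exposed to DMSO 20 min at 37 °C, absorbance read at 570 nm.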

SMILES	IC50 ([1]; read-out: IC50 in µM Ovine COX-1, fluorescent enzyme kit) [µM]	IC50 ([2]; read-out: IC50 in µM Human recombinant COX-2) [µM]	Response (n) Mean ± SD ([3]; 10 mg/kg i.p.)	Response (n) Mean ± SD ([3]; 20 mg/kg i.p.)	Response (n) Mean ± SD ([3]; 40 mg/kg i.p.)	Response (n) Mean ± SD ([3]; 80 mg/kg i.p.)	Estimated ED50 (mg/kg) (95% Confidence Interval) ([3]; i.p., nonlinear regression of log dose-response curve)	% Inhibition (10 µM) ([4]; 10 µM, MCF-7, 72 h, MTT) [%]	pIC50 [1]	pIC50 [2]	Selectivity Index (SI) ([2]; COX-1 vs COX-2)	Response (n) Mean ± SD ([3]; 5 mg/kg i.p.)	ED50 ([3]; Mus musculus, ip, read-out: Estimated ED50 (mg/kg) (95% Confidence Interval))	inhibition at 10 µM ([4]; Homo sapiens, MCF7, 72 h, read-out: % Inhibition (10 µM)) [%]
CS(=O)(=O)c1ccc(-c2cc(-c3ccc(F)cc3)n3c(n2)nc2ccccc23)cc1 [Compound 5l, 4-(4-Flourophenyl)-2-(4-(methylsulfonyl)phenyl)benzo[4,5]imidazo[1,2-a]pyrimidine]	38.8	0.69	34.25 ± 1.71	26.13 ± 2.67	19.25 ± 4.32	11.75 ± 1.48	25.26 (22.90–27.91) mg/kg	56.67						
CS(=O)(=O)c1ccc(-c2cc(-c3cccc(Cl)c3)n3c(n2)nc2ccccc23)cc1 [Compound 5n, 4-(3-Chlorophenyl)-2-(4-(methylsulfonyl)phenyl)benzo[4,5]imidazo[1,2-a]pyrimidine]			23.50 ± 3.20	19.88 ± 4.11	15.75 ± 4.35	11.50 ± 3.77			4.98	6.62	43.3	28.50 ± 4.72	12.1	72.7
